“Also recorded” adds a separate entry of the source. Where two headings read alike, the source gives them in different places. Marks after values point to notes of the source that are not given here.
How the values were obtained:
[1] = tested on: mice; conditions: ref Lewter et al., 2017; cited from earlier work
[2] = tested on: rats; conditions: cited from earlier work
[3] = biological target: hGABAAR (α2β3γ2) (Homo sapiens, UniProt P18507+P47869); format: cell-based
[4] = biological target: hGABAAR (α5β3γ2) (Homo sapiens, UniProt P18507+P31644); format: cell-based
[5] = biological target: hGABAAR (α3β3γ2) (Homo sapiens, UniProt P18507+P34903); format: cell-based
[6] = tested on: rats; experiment: Pentylenetetrazole; format: in vivo, rat; conditions: i.p.
Summary of the method: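 Male Sprague Dawley rats (90–110 g), test compound suspended in 1% hydroxyethylcellulose/0.05% tween 80/0.05% antifoam, given 30 mg/kg i.p. 30 min before testing. Percent of rats without clonic convulsions recorded, 5 rats/group (vehicle 20), Fisher's exact test.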

[7] = ref Poe et al., 2016; cited from earlier work
[8] = biological target: hGABAAR (α1β3γ2) (Homo sapiens, UniProt P14867+P18507); format: cell-based; conditions: HEK293 cells, human α1β3γ2, peak GABA EC15-evoked current
Chain of hGABAAR (α1β3γ2) (P14867 28-456): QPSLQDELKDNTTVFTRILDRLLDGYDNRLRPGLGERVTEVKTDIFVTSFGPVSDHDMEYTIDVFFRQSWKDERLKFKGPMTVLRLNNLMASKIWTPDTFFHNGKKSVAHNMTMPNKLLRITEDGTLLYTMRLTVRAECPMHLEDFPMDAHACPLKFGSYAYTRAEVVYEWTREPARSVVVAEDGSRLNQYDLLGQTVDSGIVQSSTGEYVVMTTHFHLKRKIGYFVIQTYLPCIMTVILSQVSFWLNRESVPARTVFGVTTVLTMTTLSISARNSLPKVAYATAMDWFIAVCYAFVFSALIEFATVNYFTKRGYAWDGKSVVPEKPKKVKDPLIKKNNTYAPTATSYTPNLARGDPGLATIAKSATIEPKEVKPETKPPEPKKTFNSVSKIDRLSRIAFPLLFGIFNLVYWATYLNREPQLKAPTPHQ
Chain of hGABAAR (α1β3γ2) (P28472 26-473 partner): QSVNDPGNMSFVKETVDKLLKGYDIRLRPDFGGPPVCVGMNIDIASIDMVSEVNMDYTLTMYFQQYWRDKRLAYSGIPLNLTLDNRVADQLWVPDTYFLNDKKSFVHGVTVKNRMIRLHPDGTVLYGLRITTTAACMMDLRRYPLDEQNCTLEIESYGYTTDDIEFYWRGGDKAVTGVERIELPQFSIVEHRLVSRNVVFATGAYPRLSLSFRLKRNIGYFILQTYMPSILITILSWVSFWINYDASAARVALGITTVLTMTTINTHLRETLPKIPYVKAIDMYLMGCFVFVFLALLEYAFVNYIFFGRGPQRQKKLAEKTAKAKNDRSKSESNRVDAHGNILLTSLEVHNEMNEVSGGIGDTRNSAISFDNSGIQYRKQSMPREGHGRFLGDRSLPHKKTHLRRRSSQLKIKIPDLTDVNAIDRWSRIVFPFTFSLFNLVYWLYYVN
Chain of hGABAAR (α1β3γ2) (P18507 40-475): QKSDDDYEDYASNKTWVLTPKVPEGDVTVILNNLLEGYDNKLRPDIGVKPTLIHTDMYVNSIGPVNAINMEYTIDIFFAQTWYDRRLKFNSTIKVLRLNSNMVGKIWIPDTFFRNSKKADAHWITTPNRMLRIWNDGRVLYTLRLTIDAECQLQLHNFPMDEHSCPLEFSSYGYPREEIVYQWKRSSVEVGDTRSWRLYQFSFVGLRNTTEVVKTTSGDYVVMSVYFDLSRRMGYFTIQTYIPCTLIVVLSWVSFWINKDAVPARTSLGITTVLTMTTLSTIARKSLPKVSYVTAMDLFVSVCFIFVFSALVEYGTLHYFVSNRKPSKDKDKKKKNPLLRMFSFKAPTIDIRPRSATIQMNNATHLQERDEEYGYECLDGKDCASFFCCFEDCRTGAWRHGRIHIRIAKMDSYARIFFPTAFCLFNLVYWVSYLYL

Chain of hGABAAR (α5β3γ2) (P31644 32-462): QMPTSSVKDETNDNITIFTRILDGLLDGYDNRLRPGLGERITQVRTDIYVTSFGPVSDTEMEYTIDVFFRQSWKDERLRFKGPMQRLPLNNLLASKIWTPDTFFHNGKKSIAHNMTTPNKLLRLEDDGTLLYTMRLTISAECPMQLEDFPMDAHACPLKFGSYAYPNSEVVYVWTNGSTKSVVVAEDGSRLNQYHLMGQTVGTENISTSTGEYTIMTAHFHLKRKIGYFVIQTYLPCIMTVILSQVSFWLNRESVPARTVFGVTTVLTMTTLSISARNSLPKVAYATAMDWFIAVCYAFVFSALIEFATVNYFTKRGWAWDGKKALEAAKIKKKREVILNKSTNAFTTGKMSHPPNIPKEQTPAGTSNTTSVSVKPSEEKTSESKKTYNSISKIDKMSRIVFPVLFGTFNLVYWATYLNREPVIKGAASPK
Chain of hGABAAR (α5β3γ2) (P28472 26-473 partner): as the sequence (P28472 26-473 partner) above
Chain of hGABAAR (α5β3γ2) (P18507 40-475): as the sequence (P18507 40-475) above
Chain of hGABAAR (α3β3γ2) (P34903 29-492): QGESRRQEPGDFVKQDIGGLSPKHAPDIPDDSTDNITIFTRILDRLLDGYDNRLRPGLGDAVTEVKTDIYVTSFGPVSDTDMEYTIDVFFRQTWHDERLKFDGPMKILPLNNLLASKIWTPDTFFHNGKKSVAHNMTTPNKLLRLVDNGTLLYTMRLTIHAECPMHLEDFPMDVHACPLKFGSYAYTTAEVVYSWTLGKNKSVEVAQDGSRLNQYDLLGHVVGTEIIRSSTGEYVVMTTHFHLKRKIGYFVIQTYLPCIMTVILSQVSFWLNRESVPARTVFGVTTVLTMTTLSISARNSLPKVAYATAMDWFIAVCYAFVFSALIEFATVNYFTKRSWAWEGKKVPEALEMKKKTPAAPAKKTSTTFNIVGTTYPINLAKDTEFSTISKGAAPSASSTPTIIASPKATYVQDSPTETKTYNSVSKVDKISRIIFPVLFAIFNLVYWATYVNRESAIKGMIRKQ
Chain of hGABAAR (α3β3γ2) (P28472 26-473 partner): as the sequence (P28472 26-473 partner) above
Chain of hGABAAR (α3β3γ2) (P18507 40-475): as the sequence (P18507 40-475) above
Chain of hGABAAR (α2β3γ2) (P47869 29-451): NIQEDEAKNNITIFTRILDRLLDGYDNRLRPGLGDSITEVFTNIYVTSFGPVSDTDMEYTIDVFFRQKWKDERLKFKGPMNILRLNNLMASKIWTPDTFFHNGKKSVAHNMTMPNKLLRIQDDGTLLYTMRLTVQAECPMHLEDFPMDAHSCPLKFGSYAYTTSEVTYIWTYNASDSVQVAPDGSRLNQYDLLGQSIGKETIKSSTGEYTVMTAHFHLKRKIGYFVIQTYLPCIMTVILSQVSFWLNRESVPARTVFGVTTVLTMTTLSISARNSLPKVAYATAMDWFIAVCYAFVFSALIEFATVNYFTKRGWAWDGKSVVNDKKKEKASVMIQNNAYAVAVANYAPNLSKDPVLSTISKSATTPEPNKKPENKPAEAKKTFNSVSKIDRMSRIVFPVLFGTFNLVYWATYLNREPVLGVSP
Chain of hGABAAR (α2β3γ2) (P28472 26-473 partner): as the sequence (P28472 26-473 partner) above
Chain of hGABAAR (α2β3γ2) (P18507 40-475): as the sequence (P18507 40-475) above

C#Cc1ccc2c(c1)C(c1ccccn1)=NCc1c(-c3cnco3)ncn1-2 [Compound 9, 5-(8-Ethynyl-6-(pyridin-2-yl)-4H-benzo[f]imidazo[1,5-a][1,4]diazepin-3-yl)oxazole]
acid-induced pain behaviors [1]: attenuated acid-induced pain behaviors
activity in Vogel conflict test (punished drinking) ([2]; ref Poe et al., 2016, listed as KRM-II-81): increased punished drinking; also recorded: efficacious

NCCCC(=O)O [GABA]
average maximum negative current amplitude ([3]; saturating concentration of GABA, α2β3γ2): 0.8 nA
average maximum negative current amplitude ([4]; saturating concentration of GABA, α5β3γ2): 0.9 nA
average maximum negative current amplitude ([5]; saturating concentration of GABA, α3β3γ2): 1.0 nA

C#Cc1ccc2c(c1)C(c1ccccn1)=NCc1c(C(=O)OCC)ncn1-2 [HZ-166]
reduction of convulsions induced by PTZ ([6]; 30 mg/kg): 60%
activity in Vogel conflict test (punished drinking) ([2]; ref Poe et al., 2016): not active
marble-burying [7]: decreased marble-burying

CN1C(=O)CN=C(c2ccccc2)c2cc(Cl)ccc21 [Diazepam, diazepam]
GABAA-a2 Max (%GABA) ([3]; HEK293 cells, human α2β3γ2, peak GABA EC15-evoked current): 203.4 %GABA
GABAA-a1 Max (%GABA) [8]: 171.9 %GABA
GABAA-a5 Max (%GABA) ([4]; HEK293 cells, human α5β3γ2, peak GABA EC15-evoked current): 220.7 %GABA
GABAA-a3 Max (%GABA) ([5]; HEK293 cells, human α3β3γ2, peak GABA EC15-evoked current): 265.6 %GABA

CCCC(CCC)C(=O)O [Valpro, valproic acid]
Anticonvulsant Effect (percent of animals protected, no clonic convulsions) ([6]; valproic acid 300 mg/kg, 35 mg/kg pentylenetetrazole s.c.): 100 ^* percent

From paper PMC5519285 (Pharmacology, biochemistry, and behavior, 2017)
